Results pooled from the literature.
Each line is one published result; the experiments were not run side by side.
Rock2: Rho-associated protein kinase 2 (Rock2, Rattus norvegicus, UniProt Q62868)
PTGS2: Prostaglandin G/H synthase 2 (PTGS2, Homo sapiens, UniProt P35354)
DYRK3: Dual specificity tyrosine-phosphorylation-regulated kinase 3 (DYRK3, Homo sapiens, UniProt O43781)
DYRK1B: Dual specificity tyrosine-phosphorylation-regulated kinase 1B (DYRK1B, Homo sapiens, UniProt Q9Y463)
BRDT BD2: Bromodomain testis-specific protein, BD2 (BRDT, Homo sapiens, UniProt Q58F21)
NUAK1: NUAK family SNF1-like kinase 1 (NUAK1, Homo sapiens, UniProt O60285)
CDKL5: Cyclin-dependent kinase-like 5 (CDKL5, Homo sapiens, UniProt O76039)

COc1cc(/C=C/C(=O)CC(=O)/C=C/c2ccc(O)c(OC)c2)ccc1O — activity vs control (Rock2; enzyme activity, inhibitor; 1 µM): 90%
COc1ccc2c(c1)c(CC(=O)O)c(C(F)(F)F)n2C(=O)c1ccc(Cl)cc1 — kinact/KI (PTGS2; enzyme activity, inhibitor): 13000 M⁻¹ s⁻¹
N#Cc1cccc(Nc2nc3cc(C(=O)O)ccc3c3cnccc23)c1 — remaining activity (DYRK3; enzyme activity, inhibitor, radiometric; 1 µM): 0%
O=c1cc(-c2ccc(O)cc2)oc2cc(O)cc(O)c12 — inhibition (PTGS2; enzyme activity, inhibitor; 0.12 µg/mL): 3.07%
Cn1nnc2ccc(NC(=O)c3cccc(C(=O)O)c3)cc21 — ΔTm (CREB-binding protein, bromodomain (CREBBP, Homo sapiens, UniProt Q92793); thermal stability, DSF; 100 µM): 2 °C
O=c1cc(-c2ccc(O)c(O)c2)oc2cc(O)cc(O)c12 — inhibition (PTGS2; enzyme activity, inhibitor; 0.12 µg/mL): 21.6%
O=C(O)c1ccc2c(c1)nc(Nc1ccc(Cl)cc1)c1ccncc12 — remaining activity (DYRK3; enzyme activity, inhibitor, radiometric; 1 µM): 2%
N=C(N)NCCC[C@H](NC(=O)[C@H](CC(=O)O)NC(=O)[C@H](Cc1c[nH]c2ccccc12)NC(=O)[C@H](CCCNC(=N)N)NC(=O)[C@@H](N)Cc1ccccc1)C(=O)N[C@@H](Cc1ccccc1)C(=O)NCC(=O)O — Emax (Melanocyte-stimulating hormone receptor (Mc1r, Mus musculus, UniProt Q01727); cAMP, agonist; HEK293): 30%
C=C[C@@]1(C)C=C2CC[C@@H]3[C@](C)(CCC[C@@]3(C)C(=O)O)[C@H]2CC1 — inhibition (PTGS2; enzyme activity, inhibitor; 0.24 µg/mL): 0%
O=C(O)c1ccc2c(c1)nc(Nc1ccc(F)c(Cl)c1)c1ccncc12 — remaining activity (DYRK1B; enzyme activity, inhibitor, radiometric; 1 µM): 22%
Cc1cnc(Nc2ccc(OCCN3CCCC3)cc2)nc1Nc1cccc(S(=O)(=O)NC(C)(C)C)c1 — ΔTm (Transcription intermediary factor 1-beta (TRIM28, Homo sapiens, UniProt Q13263); thermal stability, DSF; 10 µM): 0.08 °C
O=C(O)c1ccc2c(c1)nc(NCCc1ccccc1)c1ncncc12 — remaining activity (DYRK3; enzyme activity, inhibitor, radiometric; 1 µM): 25%
Oc1ccc(-c2nc(-c3ccncc3)c(-c3ccc(F)cc3)[nH]2)cc1 — ΔTm (Bromodomain testis-specific protein, BD1 (BRDT, Homo sapiens, UniProt Q58F21); thermal stability, DSF; 10 µM): -0.47 °C
O=C(O)c1ccc2c(c1)nc(Nc1ccc3ccccc3c1)c1ccncc12 — remaining activity (DYRK1B; enzyme activity, inhibitor, radiometric; 1 µM): 84%
NS(=O)(=O)c1ccc(Nc2nc(-c3ccc(F)cc3)c3ccccc3n2)cc1 — remaining binding (BRDT BD2; binding, competition with immobilised ligand; 1 µM): 4%
O=C(O)c1ccc2c(c1)nc(Nc1ccccc1)c1ccncc12 — remaining activity (DYRK3; enzyme activity, inhibitor, radiometric; 1 µM): 7%
O=C(NCCCNc1nc(Nc2cccc(NC(=O)N3CCCC3)c2)ncc1C1CC1)C1CCC1 — remaining activity (NUAK1; enzyme activity, inhibitor, radiometric; 1 µM): 51%
Cc1ccc(NC(=O)c2ccc(C)c(C(F)(F)F)c2)cc1C#Cc1nn(C2CCC(O)CC2)c2ncnc(N)c12 (centres unmarked) — remaining signal (Rock2; cell-free assay; 10 µM): 85%
O=C(O)c1ccc2c(c1)nc(NCCc1cccc(Cl)c1)c1ccncc12 — remaining activity (DYRK3; enzyme activity, inhibitor, radiometric; 1 µM): 5%
Cc1cc2c(cc1N1C(=O)c3cccc4c(Cl)ccc(c34)C1=O)n(C)c(=O)n2C — ΔTm (BRDT BD2; thermal stability, DSF; 10 µM): -1 °C
COc1ccc(-c2cc(=O)c3c(O)cc(O[C@@H]4O[C@H](CO)[C@@H](O)[C@H](O)[C@H]4O)cc3o2)cc1O — inhibition (PTGS2; enzyme activity, inhibitor; 31.25 µg/mL): 100%
Cc1ccc(C(=O)Nc2ccc(CN3CCN(C)CC3)c(C(F)(F)F)c2)cc1C#Cc1cnc2cccnn12 — remaining activity (CDKL5; enzyme activity; 23.5 nM): 100%
Nc1ncnc2occ(-c3ccc(NC(=O)Nc4cc(C(F)(F)F)ccc4F)cc3)c12 — remaining signal (CDKL5; cell-free assay; 20 µM): 4.3%
COC(=O)c1ccc(O)cc1 — inhibition (PTGS2; enzyme activity, inhibitor; 0.49 µg/mL): 0%
CN(C)C1CCN(CC#Cc2nn(C3CCCC3)c3nc(NCc4ccccc4)ncc23)C1 (centres unmarked) — inhibition (NUAK1; enzyme activity, inhibitor, FRET; 0.1 µM): 0%
O=C(O)c1ccc(O)cc1 — inhibition (PTGS2; enzyme activity, inhibitor; 3.9 µg/mL): 61.1%
CCN1CCN(Cc2ccc(NC(=O)c3ccc(C)c(Oc4ccnc5[nH]ccc45)c3)cc2C(F)(F)F)CC1 — inhibition (Inositol-tetrakisphosphate 1-kinase (Homo sapiens, UniProt Q13572); target engagement in cells, inhibitor, chemoproteomics; Huh-7; 1 µM): -10.6%
O=C(O)c1ccc2c(c1)nc(Nc1ccc(Cl)cc1)c1ncncc12 — remaining activity (DYRK1B; enzyme activity, inhibitor, radiometric; 1 µM): 80%
C[S+]([O-])c1ccc(-c2nc(-c3ccncc3)c(-c3ccc(F)cc3)[nH]2)cc1 (centres unmarked) — ΔTm (Bromodomain and WD repeat-containing protein 1, BD2 (BRWD1, Homo sapiens, UniProt Q9NSI6); thermal stability, DSF; 10 µM): 1.32 °C
